Article PMC11062580 (Science Advances, 2024)

Columns and labels:
tau K18^+ fibrils [1] = experiment: TEM of tau K18+ aggregation with inhibitor; format: biochemical; details: 20 μM tau K18+, 48 h; 5-100 μM peptide or MNPs-DP 0.005-0.04 mg/ml
Summary of the method: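 Recombinant tau K18+ (20 µM final, PBS pH 7.4) was aggregated with 40 µM ThT, 15 µM heparin and 1 mM DTT at 37°C with 700 rpm double orbital shaking. Test peptide was at 5–100 µM; nanoparticles at 0.005–0.04 mg/ml. For TEM, 6 µl sample went on glow-discharged carbon grids for 5 min, then 2% uranyl acetate for 2 min.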

tau K18^+ fibrils [2] = experiment: ThT fragmentation assay of preformed tau K18+ fibrils; format: biochemical
tau K18^+ fibrils [3] = experiment: TEM of preformed tau K18+ fibrils after treatment; format: biochemical; details: 7-DP 2.5-100 μM or MNPs-DP 0.005-0.02 mg/ml, 24 hours
tau K18^+ fibrils [4] = experiment: Dot blot with anti-amyloid OC antibody; format: biochemical; details: 7-DP 2.5-100 μM or MNPs-DP 0.005-0.02 mg/ml, 24 h
AD tau fibrils = experiment: TEM of AD-extracted tau fibrils after treatment; format: biochemical; details: 0.02 mg/ml (86 μM 7-DP for MNPs-DP), 48 hours, 37°C; n = 10 images
C57BL/6J mice brain = experiment: BBB penetration, Fe in brain by ICP-MS; format: in vivo, mouse; details: 10 mg/kg tail vein with intranasal mannitol; 2 hours; n = 3 per group
Summary of the method: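 Wild-type C57BL/6J mice aged 2 months received 20 μl of 2% mannitol intranasally, then test nanoparticles at 10 mg/kg by tail vein; controls received PBS. Mice were euthanized after 2 h and perfused. Half-brains were dried at 105°C, digested in concentrated HNO3/HCl at 80°C for 2 h and diluted. Fe was quantified by ICP-MS.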

Body weight of PS19 mice = format: in vivo, mouse; details: 10 mg/kg i.v. weekly for 10 weeks, with intranasal mannitol; n = 13 per group
PS19 mice [5] = experiment: Barnes maze test; format: in vivo, mouse; details: 10 mg/kg i.v. weekly for 10 weeks
Summary of the method: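 Mice were seeded with K18+ fibrils (2-month males, 6-month females) and given weekly tail-vein 10 mg/kg for 10 weeks plus intranasal mannitol; PBS vehicle; C57BL/6J controls. Maze had 20 holes with an escape box. Acquisition was 10 trials (2/day, 15-min interval, 2 min each). Probe came 1 day later: tunnel replaced, 90 s, with primary latency and target-hole entries. Testing was blinded and randomized.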

PS19 mice [6] = experiment: Novel object recognition test; format: in vivo, mouse; details: 10 mg/kg i.v. weekly for 10 weeks, n = 13
Summary of the method: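 PS19 mice seeded with K18+ fibrils, then weekly i.v. 10 mg/kg for 10 weeks with intranasal mannitol; PBS vehicle. Arena habituation was 10 min, 24 h before testing. Acquisition: two identical objects, 10 min. After 90 min in the home cage, retention: one familiar and one novel object, 10 min. Exploration was nose, mouth or forepaw contact. DR = TC/(TR + TC); […].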

PS19 mice [7] = experiment: Serum AST as index of hepatic toxicity; format: in vivo, mouse; details: 10 mg/kg i.v. weekly for 10 weeks; n = 13; ELISA
PS19 mice [8] = experiment: H&E histology of major organs; format: in vivo, mouse; details: 10 mg/kg i.v. weekly for 10 weeks
Summary of the method: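 Seeded PS19 mice were treated weekly i.v. at 10 mg/kg for 10 weeks with intranasal mannitol. Heart, liver, spleen, lung and kidney (n = 3) were fixed in 4% buffered formalin at 4°C overnight and embedded in paraffin. Sections of 5 µm were stained with hematoxylin and eosin.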

[9] = test system: phosphorylated tau (ptau) pSer^202/Thr^205; experiment: AT8 immunohistochemistry of hippocampus; format: in vivo, mouse; details: 10 mg/kg i.v. weekly for 10 weeks; n = 6 per group
Summary of the method: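 PS19 mice seeded stereotaxically with 1.5 µl recombinant K18+ tau fibril seeds (5 µg/µl). Dosing began 2 weeks later: tail-vein 10 mg/kg weekly for 10 weeks, with intranasal mannitol; vehicle was PBS. Brain sections were stained with AT8 (pSer202/Thr205) at 4°C overnight, then biotinylated anti-mouse secondary (1:1000, 1 h, 37°C). AT8-positive staining was quantified in hippocampal CA1 and CA3.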

tau aggregation = details: phase 2 (curcumin) and phase 3 (methylene blue/LMTX) trials; cited from earlier work

Molecule | counts and length of tau K18+ fibrils (TEM) (tau K18^+ fibrils [1]) | fragmentation of preformed tau K18+ fibrils, MNPs-DP and MNPs (ThT) (tau K18^+ fibrils [2]; 20 μM tau K18+ fibrils, MNPs-DP or MNPs 0.02 mg/ml, added at 10 hours, reference 50 μM 7-DP) | dose-dependent ThT fluorescence intensity of tau K18+ fibrils (tau K18^+ fibrils [2]; 7-DP 2.5-100 μM or MNPs-DP 0.005, 0.01, 0.02 mg/ml) | dose-dependent number/abundance of tau K18+ fibrils under TEM (tau K18^+ fibrils [3]) | binding of anti-amyloid OC antibody to tau K18+ fibrils (tau K18^+ fibrils [4]) | fragmentation of AD-extracted tau fibrils by MNPs-DP or MNPs (AD tau fibrils) | BBB penetration (C57BL/6J mice brain) | body weight of PS19 mice (Body weight of PS19 mice) | memory function in probe trial, overall (PS19 mice [5]; compared with PBS-treated PS19 mice) | latency time to find escape hole, learning period (PS19 mice [5]; n = 13, 6 days) | exploration of novel versus familiar object (PS19 mice [6]; 90-min interval) | discriminatory index (DI) (PS19 mice [6]; versus vehicle) | discriminatory ratio (DR) (PS19 mice [6]; versus vehicle) | serum AST levels (PS19 mice [7]) | histology of liver, spleen, heart, lung, kidney (PS19 mice [8]; H&E, n = 3, 100 day post-injection) | overall toxicity after 10 weeks (PS19 mice [8]; PS19 mice) | AT8-positive tau pathology in hippocampus CA1 and CA3 [9] | clinical efficacy (tau aggregation)
MNPs-D-TLKIVWC [MNPs-DP] | reduced the length of tau fibrils in a dose-dependent manner | fragmented preformed tau K18^+ fibrils as evidenced by the decrease of ThT signal | reduction of ThT fluorescence intensity | reduction of the abundance of tau K18^+ fibrils and a concurrent increase in the number of globular species | decrease of binding to anti-amyloid OC antibody | fragmented AD-extracted tau fibrils after a 48-hour incubation | can cross the BBB | consistent increase in body weights | comparable performance to WT mice and a significant improvement in memory function compared with PBS-treated PS19 mice | learned a new task quicker with a shorter latency time to find the escape hole compared to the vehicle- or naked MNP-treated PS19 mice | explored the novel object significantly longer than the familiar one | appeared to significantly improve the discriminatory index | appeared to significantly improve the discriminatory index (DI; Fig. 5G) and discriminatory ratio (DR) | comparable to the vehicle groups | no evidence of toxic changes or cell death in cellular structures | without apparent toxic side effects in other body systems | significantly limited tau pathology in both the CA1 and CA3 regions | 
COc1cc(/C=C/C(=O)CC(=O)/C=C/c2ccc(O)c(OC)c2)ccc1O [curcumin] |  |  |  |  |  |  |  |  |  |  |  |  |  |  |  |  |  | have yet to show efficacy in treating disease
CN(C)c1ccc2nc3ccc(=[N+](C)C)cc-3sc2c1 [methylene blue/LMTX, methylene blue] |  |  |  |  |  |  |  |  |  |  |  |  |  |  |  |  |  | have yet to show efficacy in treating disease
